Several values for one entry are separate records, joined by “and”; a condition that tells them apart may be missing. Equal entries are not always repeated.

For test [1], the system named is TCR-β minigene mRNA (NMD) in HeLa cells. Nature of the test: NMD assay, RT-qPCR of TCR-β minigene mRNA in PTC− and PTC+ HeLa cells. Particulars: for TCR-β mRNA levels in PTC+ cells / TCR-β mRNA levels in PTC− cells: normalized to β-actin; for TCR-β mRNA levels in PTC− cells: PTC− HeLa cells. It counts as cell-based. The essentials:
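HeLa cells carrying a TCR-β minigene with or without a PTC were seeded at 100,000/well and exposed to compound across a concentration series for 1 h or 5 h. Total RNA was TRIzol-extracted, and 500 ng was reverse-transcribed with oligo(dT) primer. EvaGreen qPCR followed, with TCR-β normalized to β-actin. n = 3 ± SD.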

Test [2] concerns 4A1^F163L/4A2^− eHAP1 cells. Description: RT-qPCR of FF-4.04 and FF-4.06 reporter mRNA. In kind it is cell-based. The settings on record: 5 h exposure, normalized to GAPDH, relative to DMSO. Put shortly:
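Cells were nucleofected with the PTC-containing or control FLuc-β-globin reporter and selected as a pool in G418 (1.6 mg/mL). They were seeded at 250,000/well and exposed to compound for 5 h. After TRIzol extraction and oligo(dT) cDNA synthesis, EvaGreen qPCR used β-globin (HBB) primers. Values were normalized to GAPDH and expressed relative to DMSO.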
A general note: In qPCR the cycle at which signal appears reflects the starting amount.

Test [3] has as its system SC35 mRNA in 4A1^F163L/4A2^− eHAP1 cells. Description: RT-qPCR of endogenous SC35 and HPRT mRNA. The settings on record: 5 h exposure, normalized to β-actin. In kind it is cell-based. The essentials:
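Cells were seeded at 250,000/well and given a concentration series of compound for 5 h. Total RNA was TRIzol-extracted, and 500 ng was reverse-transcribed with oligo(dT) primer. EvaGreen qPCR measured SC35 and HPRT, normalized to β-actin and expressed as fold change versus DMSO.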

For test [4], the system named is Krebs-2 translation extracts. Nature of the test: In vitro translation of FF/HCV/Ren bicistronic reporter mRNAs. It counts as biochemical. Particulars: Krebs-2 extracts, 1 h at 30°C. Put shortly: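 Reporter mRNAs were used at 10 ng/µL final. FLuc and RLuc activities were read by luminometry, and RLU were normalized to DMSO vehicle controls.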
Test [5] deals with T1, eIF4A3 (Homo sapiens, UniProt P38919). Nature of the test: Fluorescence polarization. Particulars: 10 µM compound, 1 mM AMPPNP. In kind it is binding. (In general: Fluorescence polarisation rises when a labelled molecule tumbles more slowly, as on binding a larger partner.)
T1 sequence (P38919 whole entry, species assumed): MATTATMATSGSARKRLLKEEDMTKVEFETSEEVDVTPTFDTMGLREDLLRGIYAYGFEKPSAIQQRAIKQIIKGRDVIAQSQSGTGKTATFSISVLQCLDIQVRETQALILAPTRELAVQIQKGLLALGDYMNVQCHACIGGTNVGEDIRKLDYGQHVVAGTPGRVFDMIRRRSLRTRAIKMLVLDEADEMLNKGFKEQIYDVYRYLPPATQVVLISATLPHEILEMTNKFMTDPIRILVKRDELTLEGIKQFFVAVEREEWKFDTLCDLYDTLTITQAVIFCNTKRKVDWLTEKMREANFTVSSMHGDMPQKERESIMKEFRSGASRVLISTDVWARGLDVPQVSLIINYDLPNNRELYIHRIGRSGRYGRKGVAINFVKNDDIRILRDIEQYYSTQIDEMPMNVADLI
Test [6] deals with T2, eIF4A1 (Homo sapiens, UniProt P60842). Nature of the test: FP dissociation of preformed protein•ATP•RNA•compound complexes. It counts as binding. Particulars: 10 µM compound, 1 mM ATP, 1000-fold molar excess unlabeled poly r(AG)8 RNA. Put shortly:
(§1)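 Recombinant His6-tagged human protein was expressed in E. coli BL21(DE3) and Ni-NTA purified. Complexes were preformed for 30 min at RT in the dark in FP buffer (HEPES-NaOH pH 8, 0.1% DMSO) with 1.5 µM protein, 10 nM FAM-poly r(AG)8 and 1 mM ATP. DMSO reactions used 25 µM protein. After adding 10 µM unlabeled RNA, FP was read every 10 sec. Half-life came from a one-phase exponential decay fit (Y0 = 1, plateau = 0).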

For test [7], the target named is T1, eIF4A3. The description is as above. In kind it is binding. Particulars: 10 µM compound, 1 mM ATP, 1000-fold molar excess unlabeled poly r(AG)8 RNA. The essentials:
as §1

The subject of test [8] is HeLa cells harboring a (TCR)-β minigene. Nature of the test: [35S]-Methionine labeling of de novo protein synthesis. It counts as cell-based. Particulars: 1 h exposure, labeling last 15 min. Put shortly:
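PTC+ minigene HeLa cells were seeded at 50,000/well and treated with compound for 1 h the next day, with [35S]-Met/Cys added for the final 15 min. Cells were washed and lysed in RIPA buffer, and lysates were spotted on paper and TCA-precipitated. Radioactivity was measured by scintillation counting and normalized to total protein. n = 3 ± SD.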

In test [9] the test system is 4A1^F163L/4A2^− eHAP1 cells. Nature of the test: Luciferase NMD reporter assay. It counts as cell-based. Particulars: 6 h exposure. The essentials:
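Cells were transfected at 75% confluency with an FLuc-β-globin plasmid (PTC-containing or control, with or without an upstream HCV IRES) plus an HCV-IRES RLuc plasmid. The next day they were reseeded and left to recover for 24 h, then given compound for 6 h. Cells were lysed and both luciferases read by luminometry. n = 3 ± SD.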
(In general: In a reporter assay the amount or activity of a reporter protein is the signal.)

Test [10] has as its target T2, eIF4A1. Description: Fluorescence polarization. It counts as binding. The settings on record: 10 µM compound, 1 mM AMPPNP.

T2 sequence (P60842 whole entry, species assumed): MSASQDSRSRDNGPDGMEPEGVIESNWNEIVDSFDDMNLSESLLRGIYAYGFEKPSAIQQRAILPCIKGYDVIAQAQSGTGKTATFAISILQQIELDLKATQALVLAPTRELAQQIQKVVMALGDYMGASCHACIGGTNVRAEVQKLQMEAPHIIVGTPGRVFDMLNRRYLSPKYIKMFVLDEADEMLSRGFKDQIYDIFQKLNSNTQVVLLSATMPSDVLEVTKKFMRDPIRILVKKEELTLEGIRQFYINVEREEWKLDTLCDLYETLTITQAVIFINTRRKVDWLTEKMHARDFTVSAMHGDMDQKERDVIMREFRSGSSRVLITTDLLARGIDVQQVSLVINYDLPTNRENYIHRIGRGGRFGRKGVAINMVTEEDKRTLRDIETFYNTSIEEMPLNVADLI

Turning to `C[C@@H]1C[C@@H]([C@H](O)CC2CC(=O)NC(=O)C2)C(=O)[C@@H](C)C1` [CHX, cycloheximide], in [1] (PTC+ HeLa cells, 5 h exposure), the “TCR-β mRNA levels in PTC+ cells” value is “significantly increased”. In [1] (5 h exposure), the “TCR-β mRNA levels in PTC− cells” value is recorded as “no impact”. Moreover, the “FF-4.06 (NMD reporter) mRNA levels” value in test [2] is given as “increased”. Besides, in test [3], the “HPRT mRNA levels” value is “not increased” and the “SC35 mRNA levels relative to DMSO controls” value is listed as “significant increase”. In addition, the “Translational response of all three reporters (AG, UC, NMD 5′ leaders)” value in [4] is reported as “equally responsive”.

`CONC(=O)[C@H]1[C@@H](O)[C@@]2(O)c3c(OC)cc(OC)cc3O[C@@]2(c2ccc(OC)cc2)[C@@H]1c1ccccc1` [CR-1-31B]: in [5], the “Clamping of eIF4A3 to poly r(AG)8 RNA (ΔmP relative to DMSO)” value is on record as “able to induce clamping”. Further, the “Fitted half-life T(1/2) of eIF4A1•ATP•RNA•compound complex” value in test [6] was 0.833 ± 0.005 h. In addition, the “Fitted half-life T(1/2) of eIF4A3•ATP•RNA•compound complex” value in test [7] is 0.4 ± 0.0067 h. Besides, the “Effect on TCR-β minigene mRNA levels” value in test [1] (PTC+ HeLa cells, 1 µM compound for 1 h) was “no significant effect”. Moreover, in test [1] (PTC+ HeLa cells, 5 h exposure), the “TCR-β mRNA levels in PTC+ cells” value is listed as “substantial stabilization”. In test [8], the “35S-Met incorporation into proteins (translation)” value is “translation was blocked”. For the same molecule, the “Luc expression from FF-4.04 or FF-4.06 reporters” value in test [9] (300 nM, both reporters) is “approximately twofold”. Moreover, the “RLuc expression from internal HCV/Ren control” value in [9] is recorded as “No change”. Further, in test [9] (titration range tested), the “Expression of HCV/FF-4.04 and HCV/FF-4.06 reporters” value was “neither reporter showed a change in expression”. The “FF-4.06 (NMD reporter) mRNA levels” value in test [2] is listed as “increased only in the presence of CHX”. Besides, in test [3], the “HPRT mRNA levels” value is listed as “not increased” and the “SC35 mRNA levels relative to DMSO controls” value is “did not significantly change”. For the same molecule, in test [4], the “Translational response of reporter mRNA with polypurine ([AG]10) 5′ leader” value is given as “conferred CR-1-31B responsiveness”.

Take `CC(/C=C/C(C)=C/[C@@H]1Cc2nc(cs2)[C@@H](C)C[C@@H](N)CC(=O)O[C@@H](C)C/C(C)=C/C=C\C(=O)O1)=C\CN(C)C` [PatA, pateamine A]: in test [10], the “Clamping of eIF4A1 to poly r(AG)8 RNA (ΔmP relative to DMSO)” value was “clamping was observed”. Further, the “Clamping of eIF4A3 to poly r(AG)8 RNA (ΔmP relative to DMSO)” value in test [5] is listed as “clamping was observed”. The “Fitted half-life T(1/2) of eIF4A1•ATP•RNA•compound complex” value in test [6] was 1.83 h and 1.83 ± 0.0233 h. Also, the “Fitted half-life T(1/2) of eIF4A3•ATP•RNA•compound complex” value in test [7] was 3.05 h and 3.05 ± 0.02 h. In addition, in test [1] (PTC+ HeLa cells, 1 h exposure, highest concentration tested (200 nM)), the “Increase of PTC+ mRNA levels” value is “approximately threefold”. Also, in [1] (PTC+ HeLa cells, 5 h exposure), the “Increase of PTC+ mRNA levels” value stood at 10 fold and the “TCR-β mRNA levels in PTC+ cells” value is given as “Stabilization of TCR-β mRNA”. Also, in [1] (5 h exposure), the “TCR-β mRNA levels in PTC− cells” value is “but not PTC− cells”. Besides, the “35S-Met incorporation into proteins (translation)” value in test [8] is listed as “translation was blocked”. Further, in test [3], the “HPRT mRNA levels” value was “not increased” and the “SC35 mRNA levels relative to DMSO controls” value is “significant increase”. The “Translational response of all three reporters (AG, UC, NMD 5′ leaders)” value in test [4] is “equally inhibited all reporters”.

Regarding `COc1ccc([C@@]23Oc4cc(OC)cc(OC)c4[C@]2(O)[C@H](O)[C@H](C(=O)N(C)C)[C@H]3c2ccccc2)cc1` [RocA], the “Clamping of eIF4A3 to poly r(AG)8 RNA (ΔmP relative to DMSO)” value in test [5] is listed as “able to induce clamping”.

`COC(=O)[C@H]1[C@@H](O)[C@@]2(O)c3c(OC)cc(O[C@@H]4O[C@@H]([C@H](O)CO)CO[C@H]4OC)cc3O[C@@]2(c2ccc(OC)cc2)[C@@H]1c1ccccc1` [silvestrol]: the “Clamping of eIF4A3 to poly r(AG)8 RNA (ΔmP relative to DMSO)” value in test [5] is given as “able to induce clamping”.
